Test results published in ChEMBL document CHEMBL3120090, “High-affinity recognition of HIV-1 frameshift-stimulating RNA alters frameshifting in vitro and interferes with HIV-1 infectivity” (J Med Chem, 2014).
Blank lines part the entries; values can stand above or below the compound they belong to. Active and inactive are the calls of the source. No cut-off for these calls is given here.

Legend:
HEK293FT [1] = assay: Binding affinity to HTLV-2 FSS RNA transfected in HEK293FT cells at 1 to 50 uM after 36 hrs by Renilla/firefly luciferase reporter gene assay; format: cell-based; settings: Human T-lymphotropic virus 2
Outline: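 HEK293FT cells transiently transfected with pDualHTLV-2(−1) (Fluc made only via −1 frameshift at the HTLV-2 site) and treated 5 h later with compound (0–50 μM) in triplicate for 36 h at 37 °C. Fluc/Rluc ratio from lysate, relative to untreated transfected cells. Error is SEM.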

HEK293FT [2] = assay: Binding affinity to HIV-1 FSS RNA transfected in HEK293FT cells after 36 hrs by Renilla/firefly luciferase reporter gene assay; format: cell-based; settings: Human immunodeficiency virus 1
Outline: (§1)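 HEK293FT cells (1.5 × 10^4/well) transiently transfected with pDualHIV(−1) or in-frame pDualHIV(0) Rluc–FSS–Fluc plasmid (0.2 μg). Compound (0–50 μM) added 5 h later, in triplicate, for 36 h at 37 °C. Fluc/Rluc ratio from lysate, expressed relative to untreated transfected cells (100%). Error is SEM.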

HEK293FT [3] = assay: Binding affinity to HIV-1 FSS RNA transfected in HEK293FT cells at 50 uM after 36 hrs by Renilla/firefly luciferase reporter gene assay; format: cell-based; settings: Human immunodeficiency virus 1; outline: as §1
[4] = Cytotoxicity against HEK293FT cells assessed as cell viability at <60 uM after 24 hrs by WST-1 assay; format: cell-based; settings: human
Outline: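 HEK293FT cells at 80% confluence in DMEM/10% FBS exposed to compound (up to 0.5 mM) or a water control, in triplicate, for 24 h at 37 °C. WST-1 reagent then added for 2 h. Absorbance at 450 minus 690 nm, blank-corrected, plotted against concentration. Error is SD of three measurements.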

[5] = Cellular uptake in nucleus of HEK293FT cells at 50 uM measured for 12 hrs by fluorescence microscopy; format: ADME, cell-based; settings: human
[6] = Cellular uptake in cytoplasm of HEK293FT cells at 50 uM measured for 12 hrs by fluorescence microscopy; format: ADME, cell-based; settings: human
[7] = (§2) Binding affinity to HIV-1 FSS RNA in HBS buffer at pH 7.4 assessed as dissociation rate by surface plasmon resonance analysis; design: species or system Human immunodeficiency virus 1
Outline: (§3)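 RNA captured on SPR chips at low (~300 RU) and high (~1200 RU) density, each measured once. Compound flowed in HBS (0.01 M HEPES, 0.150 M NaCl, pH 7.4) at 60 μL/min over at least five concentrations, each injected at least twice. A 20 s 0.5 or 1 M NaCl pulse regenerated the chip where needed. Reference-subtracted, blank-corrected sensorgrams (association plus dissociation) were globally fit to 1:1 Langmuir; error is standard error of the fit.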

[8] = tested on: Human immunodeficiency virus 1; assay: Binding affinity to HIV-1 FSS RNA in HBS buffer at pH 7.4 assessed as association rate by surface plasmon resonance analysis; outline: as §3
[9] = Selectivity ratio of KD for FSS DNA (unknown origin) to KD for HIV-1 FSS RNA
Outline: (§4)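 Ratios of fluorescence-titration KD values (20 mM HEPES, 150 mM NaCl; compound 1 μM): KD for FSS DNA or total yeast tRNA divided by KD for HIV-1 FSS RNA.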

[10] = Selectivity ratio of KD for yeast tRNA to KD for HIV-1 FSS RNA; outline: as §4
[11] = Binding affinity to yeast tRNA after 10 mins by fluorescence titration analysis; design: species or system Saccharomyces cerevisiae
Outline: (§5)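 Solution fluorescence titration in 20 mM HEPES, 150 mM NaCl. Compound at 1 μM, titrated with unlabeled HIV-1 FSS RNA (10 μM stock), FSS DNA or yeast tRNA (40 μM stocks). 10 min equilibration after each addition. Quenching of benzo[g]quinoline fluorescence read in triplicate 1 min apart, corrected for dilution; KD from saturable quenching. Error is SD.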

[12] = Binding affinity to FSS DNA (unknown origin) after 10 mins by fluorescence titration analysis; outline: as §5
[13] = Binding affinity to HIV-1 FSS RNA after 10 mins by fluorescence titration analysis; design: species or system Human immunodeficiency virus 1; outline: as §5
[14] = tested on: Human T-lymphotropic virus 2; assay: Binding affinity to HTLV-2 FSS RNA up to 3 uM by surface plasmon resonance analysis
[15] = Binding affinity to HIV-1 FSS RNA in HBS buffer at pH 7.4 by surface plasmon resonance analysis; design: species or system Human immunodeficiency virus 1; outline: as §3
[16] = Binding affinity to HIV-1 FSS RNA in 20 mM HEPES buffer assessed as dissociation rate by surface plasmon resonance analysis in presence of 150 mM NaCl, 5 mM MgCl2 and 0.005 % tween-20; design: species or system Human immunodeficiency virus 1
Outline: (§6)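 SPR with HIV-1 FSS RNA captured on low-density (~300 RU) and high-density (~1200 RU) chips. Compound flowed at 50 μL/min in 20 mM HEPES, 150 mM NaCl, 5 mM MgCl2, 0.005% Tween-20. 0.5 or 1 M NaCl regeneration as needed. Each concentration injected at least twice. Kinetic constants and KD from individual fits of reference-subtracted sensorgrams.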

[17] = tested on: Human immunodeficiency virus 1; assay: Binding affinity to HIV-1 FSS RNA in 20 mM HEPES buffer assessed as association rate by surface plasmon resonance analysis in presence of 150 mM NaCl, 5 mM MgCl2 and 0.005 % tween-20; outline: as §6
[18] = Binding affinity to HIV-1 FSS RNA in 20 mM HEPES buffer by surface plasmon resonance analysis in presence of 150 mM NaCl, 5 mM MgCl2 and 0.005 % tween-20; design: species or system Human immunodeficiency virus 1; outline: as §6
[19] = tested on: Human immunodeficiency virus 1; assay: Increase in HIV-1 NL4-3 reverse transcriptase p66/51 level at 10 to 40 uM by Western blotting analysis; format: functional, organism-based
Outline: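 Pseudotyped virions from compound-treated producer cells, equal loads by p24 ELISA, pelleted through 20% sucrose at 100,000g. Western blot for RT and p24. Densitometry of nonsaturated bands gave p160/(p66+p51) and total RT/p24 ratios.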

[20] = tested on: Human immunodeficiency virus 1; assay: Antiviral activity against HIV-1 NL4-3 assessed as reduction in viral production […] after 24 hrs by fluorescence microscopy; format: functional, organism-based
Outline: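 HEK293T producer cells transfected with GFP-marked pseudotyped HIV-1 vector plus VSV-G and treated with compound 4 h after transfection. Proviral GFP expression imaged by fluorescence microscopy 24 h after treatment, before virions were harvested.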

[21] = tested on: Human immunodeficiency virus 1; assay: Antiviral activity against HIV-1 NL4-3 assessed as reduction in viral infectivity in human TZM-bl cells after 48 hrs by firefly luciferase reporter gene assay; format: functional, organism-based; settings: Human immunodeficiency virus 1, NL4-3, TZM-bl
Outline: (§7)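 Single-round infectivity of VSV-G pseudotyped HIV-1 (pDHIV3-GFP, NL4-3 genes minus nef/env) made in transfected HEK293T producer cells. Compounds added to producers 4 h post-transfection; virions harvested at 24 h, filtered, normalized by p24 ELISA. TZM-bl cells (10,000/well) infected with 500 pg p24/well in triplicate for 48 h; LTR-driven firefly luciferase luminescence read. EC50 derived from concentration series.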

[22] = tested on: Human immunodeficiency virus 1; assay: Antiviral activity against HIV-1 NL4-3 assessed as reduction in viral infectivity in human TZM-bl cells at 20 uM after 48 hrs by firefly luciferase reporter gene assay; format: functional; design: scale not given: the % may be the effect or the level left; outline: as §7
[23] = tested on: Human immunodeficiency virus 1; assay: Antiviral activity against HIV-1 NL4-3 infected in TZM-bl cells after 24 hrs
[24] = tested on: Human immunodeficiency virus 1; assay: as §2; outline: as §3
[25] = tested on: Human immunodeficiency virus 1; assay: Antiviral activity against HIV-1 NL4-3 assessed as reduction in viral infectivity in human TZM-bl cells at 40 uM after 48 hrs by firefly luciferase reporter gene assay; format: functional

Compound: CCc1nc2cc3ccccc3cc2cc1C(=O)N[C@@H](C/C=C\C[C@H](NC(=O)c1cc2cc3ccccc3cc2nc1CC)C(=O)N1CCC[C@H]1C(=O)N[C@@H](Cc1ccccc1)C(=O)NCCCN)C(=O)N1CCC[C@H]1C(=O)N[C@@H](Cc1ccccc1)C(=O)NCCCN
Activity (HEK293FT [1]): inactive
Activity (HEK293FT [2]): Dose-dependent effect
Activity (HEK293FT [3]): > 50%
Activity [4]: Non-toxic
Drug uptake [5]: Active
Drug uptake [6]: Active
Dissociation rate constant (koff) [7]: 4.11 ×10⁻³ /s
Ka [8]: 4.25 ×10⁴ /M/s
Ratio [9]: 4
Ratio [10]: 5
Kd [11]: 334 nM
Kd [12]: 265 nM
Kd [13]: 66 nM
Activity [14]: inactive
Kd ([15]; read-out: Kd): 102 nM
Kd [16]: 1.35 ×10⁻³ /s
Ka [17]: 2.17 ×10⁴ /M/s
Kd [18]: 71 nM
Activity [19]: Active
Activity [20]: Dose-dependent effect
EC50 [21]: 3900 nM
Activity [22]: >90%
Activity [23]: Active

Dissociation rate constant (koff) [7]: 1.63 ×10⁻¹ /s
Ka [8]: 7.71 ×10³ /M/s
Activity [14]: inactive
Kd ([15]; read-out: Kd): 20700 nM
Compound: CCc1nc2cc3ccccc3cc2cc1C(=O)N[C@@H](C/C=C/C[C@H](N)C(=O)N1CCC[C@H]1C(=O)N[C@@H](Cc1ccccc1)C(=O)NCCCN)C(=O)N1CCC[C@H]1C(=O)N[C@@H](Cc1ccccc1)C(=O)NCCCN

Dissociation rate constant (koff) [7]: 1.21 ×10⁻² /s
Ka [8]: 4.58 ×10³ /M/s
Activity [14]: inactive
Kd ([15]; read-out: Kd): 2760 nM
Compound: CCc1nc2cc3ccccc3cc2cc1C(=O)N[C@@H](C/C=C\C[C@H](N)C(=O)N1CCC[C@H]1C(=O)N[C@@H](Cc1ccccc1)C(=O)NCCCN)C(=O)N1CCC[C@H]1C(=O)N[C@@H](Cc1ccccc1)C(=O)NCCCN

Activity [24]: inactive
Activity [8]: inactive
Activity [14]: inactive
Kd [15]: Not Active
Compound: NCCCNC(=O)[C@H](Cc1ccccc1)NC(=O)[C@@H]1CCCN1C(=O)[C@@H](N)C/C=C/C[C@H](N)C(=O)N1CCC[C@H]1C(=O)N[C@@H](Cc1ccccc1)C(=O)NCCCN
Activity (HEK293FT [2]): inactive
Activity (HEK293FT [3]): inactive
Activity [25]: Active

Activity [14]: inactive
Compound: NCCCNC(=O)[C@H](Cc1ccccc1)NC(=O)[C@@H]1CCCN1C(=O)[C@@H](N)C/C=C\C[C@H](N)C(=O)N1CCC[C@H]1C(=O)N[C@@H](Cc1ccccc1)C(=O)NCCCN
